ChEMBL document CHEMBL3875170, “2-Methyl-4/5-nitroimidazole derivatives potentiated against sexually transmitted Trichomonas: Design, synthesis, biology and 3D-QSAR study” (Eur J Med Chem, 2016)
Values after ≈ are worked out from the molar mass of the structure shown.

Key:
Trichomonas vaginalis [1] = experiment: Antiparasitic activity against metronidazole sensitive Trichomonas vaginalis ATCC 33592 after 48 hrs by trypan blue exclusion assay; format: functional; conditions: ATCC 33592, 48 h
[2] = Cytotoxicity against human HeLa cells after 24 hrs by MTT assay; format: toxicity, cell-based
Summary of the method: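 HeLa cells seeded at 2 × 10⁴ per well in DMEM with 10% FCS, in triplicate, and held 24 h at 37 °C in 5% CO₂. Exposed to compound dilutions for 24 h; controls received 0.05% DMSO. MTT in PBS pH 7.4 added, formazan dissolved in DMSO, OD540 read. IC50 taken as the concentration killing 50% of cells.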

[3] = Selectivity index, ratio of IC50 for human HeLa cells to MIC for metronidazole sensitive Trichomonas vaginalis ATCC 33592; format: toxicity, cell-based; conditions: read-out: Selectivity Index
Summary of the method: (§1)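 SI is HeLa IC50 divided by parasite MIC. HeLa cells seeded at 2 × 10⁴/well in triplicate in DMEM with 10% FCS, 24 h at 37 °C in 5% CO2. Medium then replaced with compound dilutions (0.05% DMSO controls) for 24 h. Viability by MTT read at OD540; IC50 is the concentration killing 50% of cells. MIC from 48 h trypan blue parasite killing in TYM.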

Trichomonas vaginalis [4] = experiment: Antiparasitic activity against metronidazole resistant Trichomonas vaginalis ATCC 50143 after 48 hrs by trypan blue exclusion assay; format: functional; conditions: ATCC 50143, 48 h
Summary of the method: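 T. vaginalis trophozoites ([…]), log phase, grown in TYM with 10% FCS, vitamin mix and penicillin/streptomycin at 37 °C. Test agents from DMSO stocks serially diluted in TYM; DMSO/TYM vehicle controls. Anaerobic incubation at 37 °C with microscopic viability checks from 3 to 48 h by trypan blue exclusion. MIC is the lowest concentration killing all cells by 48 h. Repeated three times.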

[5] = Selectivity index, ratio of IC50 for human HeLa cells to MIC for metronidazole resistant Trichomonas vaginalis ATCC 50143; format: toxicity, cell-based; conditions: read-out: Selectivity Index; summary of the method: as §1
Trichomonas vaginalis [6] = experiment: Potency index, ratio of metronidazole MIC to compound MIC for metronidazole resistant Trichomonas vaginalis ATCC 50143; format: functional

SMILES | MIC (Trichomonas vaginalis [1]) [µM] | IC50 at 24 h [2] [mM] | selectivity ratio [3] | MIC (Trichomonas vaginalis [4]) [µM] | selectivity ratio [5] | Ratio (Trichomonas vaginalis [6])
CCN1CCN(CC(O)Cn2cc([N+](=O)[O-])nc2C)CC1 (racemic) | 337 (≈ 100 µg/mL) | > 5 | > 14 |  |  | 
Cc1ncc([N+](=O)[O-])n1CC(O)CN1CCN(c2ccco2)CC1 (racemic) | 21.5 (≈ 7.21 µg/mL) | 3.52 | 163 | 172 (≈ 57.7 µg/mL) | 20 | <=12.7
Cc1nc([N+](=O)[O-])cn1CC(O)CN1CCN(c2cccc(Cl)c2Cl)CC1 (racemic) | 121 (≈ 50 µg/mL) | 3.62 | 30 | 1210 (≈ 500 µg/mL) | 3 | 
Cc1ncc([N+](=O)[O-])n1CC(O)CN1CCOCC1 (racemic) [MORINIDAZOLE] | 46.3 (≈ 12.5 µg/mL) | > 5 | > 108 | 92.6 (≈ 25 µg/mL) | > 54 | <=12.7
CCN1CCN(C(=S)SCC(O)Cn2c([N+](=O)[O-])cnc2C)CC1 (racemic) | 20.9 (≈ 7.82 µg/mL) | > 5 | > 250 | 83.8 (≈ 31.3 µg/mL) | > 60 | <=12.7
Cc1ncc([N+](=O)[O-])n1CC(O)CN1CCN(c2cccc(Cl)c2)CC1 (racemic) | 132 (≈ 50.1 µg/mL) | 1.44 | 10 | 330 (≈ 125 µg/mL) | 4 | <=12.7
CCCCN1CCN(C(=S)SCC(O)Cn2cc([N+](=O)[O-])nc2C)CC1 (racemic) | 125 (≈ 50.1 µg/mL) | 4.33 | 34 |  |  | 
COc1ccccc1N1CCN(C(=S)SCC(O)Cn2cc([N+](=O)[O-])nc2C)CC1 (racemic) | 222 (≈ 100 µg/mL) | > 5 | > 22 | 1110 (≈ 501 µg/mL) | > 4 | 
Cc1ncc([N+](=O)[O-])n1CC(O)CSC(=S)N1CCN(c2ncccn2)CC1 (racemic) | 29.6 (≈ 12.5 µg/mL) | 2.04 | 69 | 29.6 (≈ 12.5 µg/mL) | 69 | 12.3
CCN(C)C(=S)SCC(O)Cn1c([N+](=O)[O-])cnc1C (stereo not given) | 24.6 (≈ 7.82 µg/mL) | 4.15 | 169 | 393 (≈ 125 µg/mL) | 10 | 
CCOC(=O)N1CCN(C(=S)SCC(O)Cn2cc([N+](=O)[O-])nc2C)CC1 (racemic) | 120 (≈ 50.1 µg/mL) | 2.36 | 19 | 600 (≈ 250 µg/mL) | 4 | 
Cc1ncc([N+](=O)[O-])n1CC(O)CSC(=S)N1CCCCCC1 (racemic) | 34.9 (≈ 12.5 µg/mL) | 0.411 | 11 | 69.8 (≈ 25 µg/mL) | 6 | 2.5 - 12.6
Cc1nc([N+](=O)[O-])cn1CC(O)CSC(=S)N1CCN(c2cccc(Cl)c2)CC1 (racemic) | 54.9 (≈ 25.1 µg/mL) | 1.74 | 31 | 549 (≈ 251 µg/mL) | 3 | 
Cc1ncc([N+](=O)[O-])n1CC(O)CN1CCC(C)CC1 (racemic) | 44.3 (≈ 12.5 µg/mL) | > 5 | > 113 | 177 (≈ 50.1 µg/mL) | > 28 | <=12.7
Cc1ncc([N+](=O)[O-])n1CC(O)Cn1cncn1 (racemic) | 31 (≈ 7.82 µg/mL) | 4.97 | 160 | 99.2 (≈ 25 µg/mL) | 50 | <=12.7
Cc1ncc([N+](=O)[O-])n1CC(O)CSC(=S)N1CCCCC1 (racemic) | 72.7 (≈ 25 µg/mL) | 1.4 | 19 | 145 (≈ 50.1 µg/mL) | 9 | 2.5 - 12.6
Cc1ncc([N+](=O)[O-])n1CC(O)CN1CCCC1 (racemic) | 49.2 (≈ 12.5 µg/mL) | > 5 | > 102 | 197 (≈ 50.1 µg/mL) | > 25 | <=12.7
Cc1nc([N+](=O)[O-])cn1CC(O)CSC(=S)N1CCN(c2ccccc2)CC1 (racemic) | 22.7 (≈ 9.56 µg/mL) | > 5 | > 227 | 297 (≈ 125 µg/mL) | > 16 | <=12.7
Cc1ncc([N+](=O)[O-])n1CC(O)CN1C(C)CCCC1C (racemic) | 42.2 (≈ 12.5 µg/mL) | > 5 | > 119 | 84.5 (≈ 25 µg/mL) | > 59 | <=12.7

SMILES | MIC (Trichomonas vaginalis [1]) [µM] | IC50 at 24 h [2] [mM] | selectivity ratio [3] | MIC (Trichomonas vaginalis [4]) [µM] | selectivity ratio [5] | Ratio (Trichomonas vaginalis [6])
Cc1nc([N+](=O)[O-])cn1CC(O)CSC(=S)N1CCN(C(=O)OC(C)(C)C)CC1 (racemic) | 28.1 (≈ 12.5 µg/mL) | > 5 | > 178 | 562 (≈ 250 µg/mL) | > 9 | 
Cc1ncc([N+](=O)[O-])n1CC(O)CN1CCN(c2ncccn2)CC1 (racemic) | 22.5 (≈ 7.82 µg/mL) | 3.93 | 174 | 90 (≈ 31.3 µg/mL) | 43 | <=12.7
Cc1nc([N+](=O)[O-])cn1CC(O)Cn1cncn1 (racemic) | 99.2 (≈ 25 µg/mL) | > 5 | > 50 | 992 (≈ 250 µg/mL) | > 5 | 
Cc1ncc([N+](=O)[O-])n1CC(O)Cn1nnc2ccccc21 (racemic) | 25.9 (≈ 7.82 µg/mL) | 4.24 | 169 | 41.4 (≈ 12.5 µg/mL) | 103 | <=12.7
CCN1CCN(C(=S)SCC(O)Cn2cc([N+](=O)[O-])nc2C)CC1 (racemic) | 134 (≈ 50.1 µg/mL) | > 5 | > 37 | 1340 (≈ 501 µg/mL) | > 3 | 
Cc1ncc([N+](=O)[O-])n1CC(O)CSC(=S)N1CCN(c2ccccn2)CC1 (racemic) | 29.6 (≈ 12.5 µg/mL) | 2.97 | 100 | 148 (≈ 62.6 µg/mL) | 20 | <=12.7
Cc1ncc([N+](=O)[O-])n1CC(O)CN1CCCCC1 (racemic) | 23.3 (≈ 6.26 µg/mL) | > 5 | > 217 | 187 (≈ 50.1 µg/mL) | > 26 | <=12.7
Cc1ncc([N+](=O)[O-])n1CC(O)Cn1cnc([N+](=O)[O-])c1 (racemic) | 26.4 (≈ 7.81 µg/mL) | > 5 | > 192 | 106 (≈ 31.3 µg/mL) | > 47 | <=12.7
Cc1ncc([N+](=O)[O-])n1CC(O)CSC(=S)N1CCOCC1 (racemic) | 36.1 (≈ 12.5 µg/mL) | 4.52 | 125 | 144 (≈ 50.1 µg/mL) | 31 | 2.5 - 12.6
Cc1ncc([N+](=O)[O-])n1CC(O)CN1CCN(c2ccccc2)CC1 (racemic) | 22.6 (≈ 7.82 µg/mL) | > 5 | > 220 | 181 (≈ 62.6 µg/mL) | > 27 | <=12.7
Cc1ncc([N+](=O)[O-])n1CC(O)CN1CCN(c2ccccc2F)CC1 (racemic) | 43 (≈ 15.6 µg/mL) | > 5 | > 116 | 344 (≈ 125 µg/mL) | > 14 | <=12.7
Cc1ncc([N+](=O)[O-])n1CC(O)CSC(=S)N1CCCC1 (racemic) | 37.9 (≈ 12.5 µg/mL) | 1.34 | 35 | 152 (≈ 50.1 µg/mL) | 9 | 2.5 - 12.6
Cc1ncc([N+](=O)[O-])n1CC(O)CN1CCC(Cc2ccccc2)CC1 (racemic) | 34.9 (≈ 12.5 µg/mL) | 1.43 | 40 | 140 (≈ 50.1 µg/mL) | 10 | <=12.7
Cc1ncc([N+](=O)[O-])n1CC(O)CN1CCCC(C)C1 (racemic) | 22.2 (≈ 6.26 µg/mL) | > 5 | > 227 | 88.7 (≈ 25 µg/mL) | > 56 | <=12.7
Cc1nc([N+](=O)[O-])cn1CC(O)CN1CCN(c2ccccn2)CC1 (racemic) | 144 (≈ 50.1 µg/mL) | > 5 | > 34 | 1450 (≈ 501 µg/mL) | > 3 | 
Cc1ncc([N+](=O)[O-])n1CC(O)CN1CCCCCC1 (racemic) | 22.2 (≈ 6.26 µg/mL) | > 5 | > 227 | 44.3 (≈ 12.5 µg/mL) | > 113 | <=12.7
Cc1ncc([N+](=O)[O-])n1CC(O)CN1CCCCC1C (racemic) | 55.4 (≈ 15.6 µg/mL) | > 5 | > 90 | 443 (≈ 125 µg/mL) | > 11 | 
Cc1nc([N+](=O)[O-])cn1CC(O)CSC(=S)N1CCN(c2cccc(Cl)c2Cl)CC1 (racemic) | 25.5 (≈ 12.5 µg/mL) | 0.724 | 30 | 510 (≈ 250 µg/mL) | 2 | 
Cc1nc([N+](=O)[O-])cn1CC(O)CSC(=S)N1CCCC(C)C1 (racemic) | 34.9 (≈ 12.5 µg/mL) | 2.7 | 105 | 1400 (≈ 501 µg/mL) | 2 | 
